The source made the active and inactive calls. The calls are words filed in the database; no cut-off is given here.
How the values were obtained:
[1] = target: T1, Mitogen-activated protein kinase 14 (Homo sapiens, UniProt Q16539); experiment: Inhibition of Nano-Luc fused p38alpha (unknown origin) expressed in HEK293T cells pretreated for 3 hrs followed by K5-tarcer addition and measured after 1 hr by NanoBRET assay; type: cell-based; conditions: time 4.0 hrs
[2] = target: T2, Mitogen-activated protein kinase 8 (Homo sapiens, UniProt P45983); experiment: Inhibition of His-tagged human recombinant JNK1 expressed in insect cells incubated for 1 hr in presence of ATP by Z'-Lyte assay relative to control; conditions: Insect cell
MM1.S [3] = experiment: Induction of apoptosis in human MM1.S cells assessed as increase in caspase-3 cleavage at 0.5 to 2.5 uM incubated for 24 hrs by immunoblot analysis; type: functional, cell-based; conditions: dose 0.5-2.5 µM
[4] = target: T3, Mitogen-activated protein kinase 9 (Homo sapiens, UniProt P45984); experiment: Covalent binding affinity to JNK2 in human MM1.S cells at 500 nM incubated for 6 hrs by biotin-JNK-IN-7 probe based pull-down competition based analysis; type: cell-based
How it was run: (§1)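 MM.1S cells exposed to compound or DMSO 6 h; lysed in HEPES pH 7.4/NP-40 buffer; lysates incubated with 1 μM biotin-JNK-IN-7 overnight at 4 °C then 2 h room temperature; streptavidin pull-down 2–3 h at 4 °C; bound JNK1/JNK2 detected by western blot.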

[5] = target: Mitogen-activated protein kinase 10 (Homo sapiens) (UniProt P53779); experiment: Inhibition of JNK3 in human MM1.S cells at 1 uM by KiNativ Profiling analysis; type: cell-based
How it was run: (§2)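 MM.1S cells treated with 1 μM compound, collected, PBS-washed, frozen; KiNativ lysate profiling with ATP/ADP-biotin probe labelling conserved catalytic lysine.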

[6] = Antiproliferative activity against human HAP1 cells assessed as inhibition of cell growth incubated for 3 days by CellTiter-Glo luminescent assay; type: functional, cell-based; conditions: HAP1, 72 h
[7] = target: T2, Mitogen-activated protein kinase 8; experiment: Covalent binding affinity to JNK1 in human MM1.S cells at 2 uM incubated for 6 hrs by biotin-JNK-IN-7 probe based pull-down competition based analysis; type: cell-based; how it was run: as §1
[8] = Antiproliferative activity against human HAP1 cells transfected with sgGFP assessed as inhibition of cell growth incubated for 3 days by CellTiter-Glo luminescent assay; type: functional, cell-based; conditions: HAP1, 72 h
[9] = Half life in human liver microsomes at 1 uM by LC-MS/MS analysis; type: ADME, Microsome
[10] = Antiproliferative activity against JNK knock-out human HAP1 cells transfected with sgJNK#1 assessed as inhibition of cell growth incubated for 3 days by CellTiter-Glo luminescent assay; type: functional, cell-based; conditions: HAP1, 72 h
[11] = target: T2, Mitogen-activated protein kinase 8; experiment: Inhibition of JNK1 in human MM1.S cells at 1 uM by KiNativ Profiling analysis; type: cell-based; how it was run: as §2
[12] = target: T4, 1-phosphatidylinositol 3-phosphate 5-kinase (Homo sapiens, UniProt Q9Y2I7); experiment: Inhibition of wild type partial length human PIKFYVE (F1512 to C2098 residues) expressed in mammalian expression system at 1 uM by KinomeScan analysis
How it was run: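 KINOMEscan (ScanMAX) binding panel of >400 kinases, compound tested at 1 μM; reported as percent inhibition/score.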

MM1.S [13] = experiment: Antiproliferative activity against human MM1.S cells assessed as inhibition of cell growth rate pretreated for 1 hr with JNK2 inhibitor, CC930 followed by incubation with drug and measured after 72 hrs by CellTiter-Glo luminescent assay; type: functional, cell-based
How it was run: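 MM.1S cells seeded 4000 cells/well, pretreated with 10 μM CC930, then exposed to inhibitor for 72 h; CellTiter-Glo luminescence, GR values from GR calculator; three biological replicates.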

[14] = target: T4, 1-phosphatidylinositol 3-phosphate 5-kinase; experiment: Inhibition of PIKFYVE in human MDA-MB-231 cells assessed as vacuole formation upto 4 uM measured after 3 days by bright field microscopy; type: cell-based; conditions: time 3.0 day
How it was run: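 MDA-MB-231 cells (DMEM, 10% FBS) seeded, next day treated with inhibitor or DMSO; after 3 days imaged by bright-field microscopy at 20× for vacuoles.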

[15] = Antiproliferative activity against wild type human ANBL-6 cells assessed as inhibition of cell growth incubated for 72 hrs by CellTiter-Glo luminescent assay; type: functional, cell-based; conditions: ANBL-6, 72 h
[16] = target: T1, Mitogen-activated protein kinase 14; experiment: Inhibition of GST-tagged human recombinant p38alpha expressed in Escherichia coli by Z'-LYTE assay
[17] = target: Mitogen-activated protein kinase 10 (Homo sapiens) (UniProt P53779); experiment: Inhibition of GST-tagged human recombinant JNK3 expressed in insect cells incubated for 1 hr in presence of ATP by Z'-lyte assay relative to control; conditions: Insect cell
[18] = Half life in mouse liver microsomes at 1 uM by LC-MS/MS analysis; type: ADME, Microsome
MM1.S [19] = experiment: Antiproliferative activity against human MM1.S cells overexpressing wild type JNK2 assessed as inhibition of cell growth rate measured after 72 hrs by CellTiter-Glo luminescent assay; type: functional, cell-based
[20] = Antiproliferative activity against JNK knock-out human HAP1 cells transfected with sgJNK#2 assessed as inhibition of cell growth incubated for 3 days by CellTiter-Glo luminescent assay; type: functional, cell-based; conditions: HAP1, 72 h
[21] = Antiproliferative activity against Bortezomib-resistant human ANBL-6 cells assessed as inhibition of cell growth incubated for 72 hrs by CellTiter-Glo luminescent assay; type: functional, cell-based; conditions: ANBL-6, 72 h
[22] = GSH reactivity in potassium phosphate buffer at pH 7.4 assessed as half life at 1 uM by LC-MS/MS analysis; type: ADME; conditions: pH 7.4, 1 µM
MM1.S [23] = experiment: Induction of apoptosis in human MM1.S cells assessed as increase in PARP cleavage at 0.5 to 2.5 uM incubated for 24 hrs by immunoblot analysis; type: functional, cell-based; conditions: dose 0.5-2.5 µM
MM1.S [24] = experiment: Induction of apoptosis in human MM1.S cells at 250 nM by AnnexinV/PI staining based flow cytometry; type: functional, cell-based
[25] = target: T4, 1-phosphatidylinositol 3-phosphate 5-kinase; experiment: Inhibition of PIKFYVE in human SUM159 cells at 1 uM by KiNativ Profiling analysis; type: cell-based; conditions: SUM159PT
How it was run: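 SUM159 cells treated with 1 μM compound, collected, PBS-washed and frozen; lysates probed with ATP/ADP-biotin acyl probe labelling catalytic lysine (KiNativ); protection from labelling measured.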

[26] = target: T3, Mitogen-activated protein kinase 9; experiment: Inhibition of JNK2 in human MM1.S cells at 1 uM by KiNativ Profiling analysis; type: cell-based; how it was run: as §2
MM1.S [27] = type: functional, cell-based; conditions: Homo sapiens, time 72.0 hrs
MM1.S [28] = experiment: Antiproliferative activity against human MM1.S cells assessed as inhibition of cell growth rate measured after 72 hrs by CellTiter-Glo luminescent assay; type: functional
[29] = target: T3, Mitogen-activated protein kinase 9; experiment: Inhibition of His-tagged human recombinant JNK2 expressed in baculovirus expression system incubated for 1 hr in presence of ATP by Z'-Lyte assay relative to control

T2 sequence (P45983 whole entry): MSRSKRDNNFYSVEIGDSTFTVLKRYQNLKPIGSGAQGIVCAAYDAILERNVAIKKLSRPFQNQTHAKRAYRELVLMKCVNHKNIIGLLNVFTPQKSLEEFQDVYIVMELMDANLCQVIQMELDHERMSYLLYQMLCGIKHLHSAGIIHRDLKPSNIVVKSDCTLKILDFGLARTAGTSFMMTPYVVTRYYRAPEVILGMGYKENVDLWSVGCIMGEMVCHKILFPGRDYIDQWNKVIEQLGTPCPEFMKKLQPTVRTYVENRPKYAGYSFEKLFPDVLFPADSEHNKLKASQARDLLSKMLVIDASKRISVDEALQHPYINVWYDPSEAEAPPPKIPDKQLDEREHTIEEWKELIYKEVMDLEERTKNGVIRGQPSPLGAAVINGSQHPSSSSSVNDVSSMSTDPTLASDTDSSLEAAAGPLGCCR
T3 sequence (P45984 whole entry, looked up): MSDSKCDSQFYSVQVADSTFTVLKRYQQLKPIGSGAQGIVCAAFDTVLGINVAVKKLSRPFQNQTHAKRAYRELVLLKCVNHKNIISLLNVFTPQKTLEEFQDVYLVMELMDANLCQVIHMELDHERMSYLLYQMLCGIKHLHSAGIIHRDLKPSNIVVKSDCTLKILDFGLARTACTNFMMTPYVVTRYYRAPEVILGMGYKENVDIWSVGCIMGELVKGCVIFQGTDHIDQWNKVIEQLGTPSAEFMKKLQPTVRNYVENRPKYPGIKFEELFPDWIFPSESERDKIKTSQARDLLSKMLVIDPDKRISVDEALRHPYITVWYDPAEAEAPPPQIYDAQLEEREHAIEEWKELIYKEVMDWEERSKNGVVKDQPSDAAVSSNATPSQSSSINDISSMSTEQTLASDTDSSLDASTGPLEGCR
T4 sequence (Q9Y2I7 whole entry, the tested form may be a part): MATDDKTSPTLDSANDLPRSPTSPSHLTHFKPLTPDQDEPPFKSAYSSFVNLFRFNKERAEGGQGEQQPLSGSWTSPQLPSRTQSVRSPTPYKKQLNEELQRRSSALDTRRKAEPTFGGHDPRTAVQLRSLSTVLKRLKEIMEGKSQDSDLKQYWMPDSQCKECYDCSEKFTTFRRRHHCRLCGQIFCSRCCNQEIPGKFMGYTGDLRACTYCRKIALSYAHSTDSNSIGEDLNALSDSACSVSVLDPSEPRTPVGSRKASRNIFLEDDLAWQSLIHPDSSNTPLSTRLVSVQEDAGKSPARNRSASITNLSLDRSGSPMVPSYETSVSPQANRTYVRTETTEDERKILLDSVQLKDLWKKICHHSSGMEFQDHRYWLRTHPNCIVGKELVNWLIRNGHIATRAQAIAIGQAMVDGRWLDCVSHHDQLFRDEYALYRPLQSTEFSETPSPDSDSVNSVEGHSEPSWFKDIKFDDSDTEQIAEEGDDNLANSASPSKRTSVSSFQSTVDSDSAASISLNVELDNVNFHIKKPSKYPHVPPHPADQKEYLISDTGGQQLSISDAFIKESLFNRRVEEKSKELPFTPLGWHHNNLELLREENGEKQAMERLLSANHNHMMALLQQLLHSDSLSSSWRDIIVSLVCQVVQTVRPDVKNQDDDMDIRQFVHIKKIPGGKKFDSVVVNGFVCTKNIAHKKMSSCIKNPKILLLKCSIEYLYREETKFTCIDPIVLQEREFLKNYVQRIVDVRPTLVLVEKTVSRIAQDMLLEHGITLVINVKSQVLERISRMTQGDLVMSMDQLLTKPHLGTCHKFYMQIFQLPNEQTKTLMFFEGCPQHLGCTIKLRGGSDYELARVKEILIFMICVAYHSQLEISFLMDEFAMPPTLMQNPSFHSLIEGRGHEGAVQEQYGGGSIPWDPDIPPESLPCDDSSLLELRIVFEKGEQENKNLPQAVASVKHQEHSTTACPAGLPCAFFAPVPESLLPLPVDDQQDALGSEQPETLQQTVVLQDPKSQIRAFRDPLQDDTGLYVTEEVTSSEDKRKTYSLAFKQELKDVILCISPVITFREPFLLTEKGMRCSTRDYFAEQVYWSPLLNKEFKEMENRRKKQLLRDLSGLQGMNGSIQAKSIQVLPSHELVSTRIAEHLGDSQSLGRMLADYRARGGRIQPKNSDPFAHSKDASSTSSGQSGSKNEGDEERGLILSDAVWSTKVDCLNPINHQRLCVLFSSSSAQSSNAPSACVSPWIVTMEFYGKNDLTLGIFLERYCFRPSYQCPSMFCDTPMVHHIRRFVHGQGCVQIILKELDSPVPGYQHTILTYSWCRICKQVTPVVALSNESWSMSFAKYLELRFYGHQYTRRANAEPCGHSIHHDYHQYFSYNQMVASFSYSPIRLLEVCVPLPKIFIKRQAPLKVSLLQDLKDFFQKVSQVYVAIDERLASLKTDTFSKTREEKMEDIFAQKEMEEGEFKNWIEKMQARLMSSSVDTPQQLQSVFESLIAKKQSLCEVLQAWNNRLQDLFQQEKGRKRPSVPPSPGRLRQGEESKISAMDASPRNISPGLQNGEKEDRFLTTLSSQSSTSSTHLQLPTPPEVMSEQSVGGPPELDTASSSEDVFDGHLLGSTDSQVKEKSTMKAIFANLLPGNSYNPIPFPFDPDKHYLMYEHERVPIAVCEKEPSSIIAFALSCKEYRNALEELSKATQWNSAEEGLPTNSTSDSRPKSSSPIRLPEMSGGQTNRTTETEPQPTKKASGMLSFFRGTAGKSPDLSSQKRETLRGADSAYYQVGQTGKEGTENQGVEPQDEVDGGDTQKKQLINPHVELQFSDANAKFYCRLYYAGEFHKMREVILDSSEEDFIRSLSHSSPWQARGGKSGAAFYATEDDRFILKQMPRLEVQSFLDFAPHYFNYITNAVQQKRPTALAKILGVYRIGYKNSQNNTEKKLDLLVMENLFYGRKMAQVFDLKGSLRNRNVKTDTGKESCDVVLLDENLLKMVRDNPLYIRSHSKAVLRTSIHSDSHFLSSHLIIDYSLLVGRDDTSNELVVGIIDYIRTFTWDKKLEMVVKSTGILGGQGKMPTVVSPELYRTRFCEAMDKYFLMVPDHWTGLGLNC
Mitogen-activated protein kinase 10 (Homo sapiens), sequence (P53779 whole entry): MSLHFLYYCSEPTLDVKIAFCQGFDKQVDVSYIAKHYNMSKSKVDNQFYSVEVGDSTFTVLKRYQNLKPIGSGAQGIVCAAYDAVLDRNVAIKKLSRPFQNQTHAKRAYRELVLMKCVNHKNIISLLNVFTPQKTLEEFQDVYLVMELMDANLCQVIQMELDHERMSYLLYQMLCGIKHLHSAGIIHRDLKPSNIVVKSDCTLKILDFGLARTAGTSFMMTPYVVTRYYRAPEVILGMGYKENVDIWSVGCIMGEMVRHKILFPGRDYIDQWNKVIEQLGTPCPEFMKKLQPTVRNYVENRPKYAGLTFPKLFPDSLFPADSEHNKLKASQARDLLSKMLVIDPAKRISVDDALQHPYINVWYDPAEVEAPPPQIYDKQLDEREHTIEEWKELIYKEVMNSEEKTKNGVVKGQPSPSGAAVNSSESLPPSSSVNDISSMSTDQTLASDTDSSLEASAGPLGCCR
T1 sequence (Q16539 whole entry, the tested form may be a part): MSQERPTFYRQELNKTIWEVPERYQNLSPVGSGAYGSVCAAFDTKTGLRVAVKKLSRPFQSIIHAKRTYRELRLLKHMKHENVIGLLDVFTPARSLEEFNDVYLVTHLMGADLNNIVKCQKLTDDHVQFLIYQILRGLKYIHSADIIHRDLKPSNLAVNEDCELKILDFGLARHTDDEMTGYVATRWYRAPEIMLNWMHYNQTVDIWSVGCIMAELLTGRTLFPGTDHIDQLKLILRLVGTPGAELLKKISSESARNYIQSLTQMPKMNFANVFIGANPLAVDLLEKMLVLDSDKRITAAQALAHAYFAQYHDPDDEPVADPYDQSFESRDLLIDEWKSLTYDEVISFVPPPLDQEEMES

C[C@H]1CN(C(=O)c2ccc(NC(=O)/C=C/CN(C)C)cc2)C[C@H]1Nc1nccc(-c2c(-c3ccccc3)nn3ccccc23)n1
inhibition [1]: Active
Imax [2]: 85%
Activity (MM1.S [3]): Active
Activity [4]: Active
inhibition [5]: Active
IC50 [6]: 529 nM
Activity [7]: Active
IC50 [8]: 976 nM
t1/2 [9]: 16 min
IC50 [10]: 1110 nM
inhibition [11]: Active
inhibition [12]: 44%
Activity (MM1.S [13]): Active
inhibition [14]: inactive
IC50 [15]: 120 nM
IC50 [16]: 15 nM
Imax [17]: 68%
t1/2 [18]: 11 min
Activity (MM1.S [19]): Active
IC50 [20]: 846 nM
IC50 [21]: 96 nM
t1/2 [22]: 46 min
Activity (MM1.S [23]): Active
Activity (MM1.S [24]): Active
inhibition [25]: inactive
inhibition [26]: Active
Activity (MM1.S [27]): Active
GR50 (MM1.S [28]): 200 nM
Imax [29]: 98%

— ChEMBL document CHEMBL5316351, “Development of a Covalent Inhibitor of c-Jun N-Terminal Protein Kinase (JNK) 2/3 with Selectivity over JNK1” (J Med Chem, 2023)
